In ChEMBL document CHEMBL4477166, “18β-Glycyrrhetinic Acid Derivatives Possessing a Trihydroxylated A Ring Are Potent Gram-Positive Antibacterial Agents” (2016):
≈ marks a conversion by molar mass, not a printed value. Calls of active or inactive are those of the source. The calls are words filed in the database; no cut-off is given here.

Experiments:
[1] = tested on: Staphylococcus aureus; assay: Reduction in narG expression in Staphylococcus aureus ATCC 25923 at 0.5 times MIC by qRT-PCR analysis relative to control; format: functional, organism-based
Summary of the method: (§1)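 Bacteria were grown in broth with compound at 0.5 × MIC or vehicle to exponential phase (OD620 = 0.4) and then pelleted. Total RNA was reverse-transcribed, and SYBR-based real-time PCR was run against housekeeping genes. Relative expression versus control was calculated by 2^−ΔΔCT. Mean ± SEM, n = 3, significance at p < 0.05.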

[2] = tested on: Staphylococcus aureus; assay: Antibacterial activity against Staphylococcus aureus ATCC 25923 by microdilution assay; format: functional
Summary of the method: (§2)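 Turbidimetric broth microdilution. Log-phase cells were washed and resuspended in broth (LB at 37 °C for B. subtilis and S. aureus; oat bran broth at 28 °C for S. scabies) and seeded at 1 × 10⁵ CFU/mL. Twofold serial dilutions were made with DMSO ≤1% (v/v). A620 was read, then plates were incubated with vigorous shaking. MIC was the lowest concentration with no apparent growth versus vehicle-only medium without cells. Run in triplicate.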

[3] = tested on: Bacillus subtilis; assay: Antibacterial activity against Bacillus subtilis ATCC 6051 at 0.5 times MIC by time-kill analysis; format: functional, organism-based
Summary of the method: (§3)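 Time-kill in LB at 37 °C. B. subtilis or S. aureus suspensions were set at 5 × 10⁵ CFU/mL and exposed to 0.5×, 1×, 2× and 4× MIC alongside negative and positive controls. Samples of 1 mL were taken at 0, 2, 4, 6, 8, 12 and 24 h, serially diluted and plated for viable counts, and survival was calculated. Three repeats.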

[4] = tested on: Staphylococcus aureus; assay: Down regulation of mecA gene in methicillin-resistant Staphylococcus aureus at 0.5 times MIC by qRT-PCR analysis relative to control; format: functional, organism-based
Summary of the method: (§4)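 MRSA grown in broth containing either 0.5 × MIC of test compound or vehicle alone. Cells harvested at exponential phase (OD₆₂₀ = 0.4). Total RNA reverse-transcribed, then SYBR-based real-time PCR run. Relative expression computed by the 2^−ΔΔCT method against the vehicle control or the parent-acid-treated group. Mean ± SEM, n = 3; significance set at p < 0.05.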

[5] = tested on: Staphylococcus aureus; assay: Down regulation of mecA gene in methicillin-resistant Staphylococcus aureus at 0.5 times MIC by qRT-PCR analysis relative to 18-beta-glycyrrhetinic acid; format: functional, organism-based; summary of the method: as §4
[6] = tested on: Staphylococcus aureus; assay: Upregulation of hla expression in Staphylococcus aureus ATCC 25923 at 0.5 times MIC by qRT-PCR analysis relative to control; format: functional, organism-based; summary of the method: as §1
[7] = tested on: Staphylococcus aureus; assay: Increase in fmhB expression in Staphylococcus aureus ATCC 25923 at 0.5 times MIC by qRT-PCR analysis relative to 18-beta-glycyrrhetinic acid; format: functional, organism-based; summary of the method: as §1
[8] = tested on: Staphylococcus aureus; assay: Increase in fmhB expression in Staphylococcus aureus ATCC 25923 at 0.5 times MIC by qRT-PCR analysis relative to control; format: functional, organism-based; summary of the method: as §1
[9] = tested on: Bacillus subtilis; assay: Upregulation of yhdT expression in Bacillus subtilis ATCC 6051 at 0.5 times MIC by qRT-PCR analysis relative to control; format: functional, organism-based; summary of the method: as §1
[10] = tested on: Bacillus subtilis; assay: Upregulation of ykuD expression in Bacillus subtilis ATCC 6051 at 0.5 times MIC by qRT-PCR analysis; format: functional, organism-based; summary of the method: as §1
[11] = tested on: Bacillus subtilis; assay: Antibacterial activity against Bacillus subtilis ATCC 6051 by time-kill analysis; format: functional, organism-based; summary of the method: as §3
[12] = tested on: Staphylococcus aureus; assay: Antibacterial activity against Staphylococcus aureus ATCC 25923 at 0.5 times MIC by time-kill analysis; format: functional, organism-based; summary of the method: as §3
[13] = tested on: Pseudomonas aeruginosa; assay: Antibacterial activity against multi-drug resistant Pseudomonas aeruginosa at 100 uM measured after 5 to 6 hrs by microdilution assay; format: functional, organism-based
Summary of the method: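 Log-phase cells seeded at 1 × 10⁵ CFU/mL. Single-dose screen at 100 μM, with DMSO cosolvent at most 1% v/v. Growth measured turbidimetrically at 620 nm, before and after incubation with vigorous shaking.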

[14] = tested on: Streptomyces scabiei; assay: Antibacterial activity against Streptomyces scabiei CGMCC4.7610246 by microdilution assay; format: functional; summary of the method: as §2
[15] = tested on: Staphylococcus aureus; assay: Inhibition of seaR expression in methicillin-resistant Staphylococcus aureus at 0.5 times MIC by qRT-PCR analysis relative to control; format: functional, organism-based; summary of the method: as §4
[16] = tested on: Bacillus subtilis; assay: Reduction in mmD expression in Bacillus subtilis ATCC 6051 at 0.5 times MIC by qRT-PCR analysis relative to control; format: functional, organism-based; summary of the method: as §1
[17] = tested on: Staphylococcus aureus; assay: Reduction in narG expression in methicillin-resistant Staphylococcus aureus at 0.5 times MIC by qRT-PCR analysis relative to control; format: functional, organism-based; summary of the method: as §4
[18] = tested on: Pseudomonas aeruginosa; assay: Antibacterial activity against Pseudomonas aeruginosa at 100 uM measured after 5 to 6 hrs by microdilution assay; format: functional, organism-based
[19] = tested on: Staphylococcus aureus; assay: Upregulation of seaR expression in Staphylococcus aureus ATCC 25923 at 0.5 times MIC by qRT-PCR analysis relative to control; format: functional, organism-based; summary of the method: as §1
[20] = tested on: Streptomyces scabiei; assay: Antibacterial activity against Streptomyces scabiei CGMCC4.7610246 at 0.5 times MIC by time-kill analysis; format: functional, organism-based
Summary of the method: (§5)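 Killing kinetics for S. scabies in oat bran broth at 28 °C, starting at 5 × 10⁵ CFU/mL. Exposure was 0.5×, 1×, 2× or 4× MIC, with negative and positive controls. Samples of 1 mL were withdrawn at 0, 4, 8, 16, 24 and 36 h, serially diluted and plated, and survival was calculated from colony counts. Performed in triplicate.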

[21] = tested on: Staphylococcus aureus; assay: Increase in fmhB expression in Staphylococcus aureus at 0.5 times MIC by qRT-PCR analysis relative to 18-beta-glycyrrhetinic acid; format: functional, organism-based; summary of the method: as §1
[22] = tested on: Staphylococcus aureus; assay: Inhibition of lytM expression in methicillin-resistant Staphylococcus aureus at 0.5 times MIC by qRT-PCR analysis; format: functional, organism-based; summary of the method: as §4
[23] = tested on: Bacillus subtilis; assay: Upregulation of yqhB expression in Bacillus subtilis ATCC 6051 at 0.5 times MIC by qRT-PCR analysis relative to control; format: functional, organism-based; summary of the method: as §1
[24] = tested on: Staphylococcus aureus; assay: Increase in fmhB expression in methicillin-resistant Staphylococcus aureus at 0.5 times MIC by qRT-PCR analysis relative to control; format: functional, organism-based; summary of the method: as §4
[25] = tested on: Staphylococcus aureus; assay: Effect on lytM expression in Staphylococcus aureus ATCC 25923 at 0.5 times MIC by qRT-PCR analysis; format: functional, organism-based; summary of the method: as §1
[26] = tested on: Streptomyces scabiei; assay: Antibacterial activity against Streptomyces scabiei CGMCC4.7610246 by time-kill analysis; format: functional, organism-based; summary of the method: as §5
[27] = tested on: Staphylococcus aureus; assay: Antibacterial activity against methicillin-resistant Staphylococcus aureus by microdilution assay; format: functional
Summary of the method: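 Log-phase cells seeded at 1 × 10⁵ CFU/mL. Twofold serial dilutions made in broth with DMSO cosolvent, at most 1% v/v. Turbidity read at 620 nm before and after incubation with vigorous shaking. MIC is the lowest concentration with no apparent growth versus the medium-plus-vehicle control. Run in triplicate.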

[28] = tested on: Bacillus subtilis; assay: Antibacterial activity against Bacillus subtilis ATCC 6051 by microdilution assay; format: functional; summary of the method: as §2
[29] = tested on: Staphylococcus aureus; assay: Antibacterial activity against Staphylococcus aureus ATCC 25923 by time-kill analysis; format: functional, organism-based; summary of the method: as §3
[30] = tested on: Escherichia coli; assay: Antibacterial activity against Escherichia coli at 100 uM measured after 5 to 6 hrs by microdilution assay; format: functional, organism-based
[31] = tested on: Staphylococcus aureus; assay: Inhibition of hla expression in methicillin-resistant Staphylococcus aureus at 0.5 times MIC by qRT-PCR analysis relative to control; format: functional, organism-based; summary of the method: as §4
[32] = tested on: Bacillus subtilis; assay: Upregulation of lytF expression in Bacillus subtilis ATCC 6051 at 0.5 times MIC by qRT-PCR analysis; format: functional, organism-based; summary of the method: as §1
[33] = tested on: Escherichia coli; assay: Antibacterial activity against Escherichia coli measured after 5 to 6 hrs by microdilution titre technique; format: functional
[34] = tested on: Bacillus thuringiensis; assay: Antibacterial activity against Bacillus thuringiensis measured after 5 to 6 hrs by microdilution titre technique; format: functional
[35] = tested on: Streptomyces scabiei; assay: Reduction in p450 expression in Streptomyces scabiei CGMCC4.7610246 at 0.5 times MIC by qRT-PCR analysis relative to control; format: functional, organism-based; summary of the method: as §1
[36] = tested on: Streptomyces scabiei; assay: Reduction in murX expression in Streptomyces scabiei CGMCC4.7610246 at 0.5 times MIC by qRT-PCR analysis relative to control; format: functional, organism-based; summary of the method: as §1
[37] = tested on: Escherichia coli; assay: Antibacterial activity against Escherichia coli ATCC 25922 measured after overnight incubation by microplate dilution assay; format: functional

Compound | MIC [33] [µg/mL] | MIC [34] [µg/mL] | MIC [2] [µg/mL] | Activity [3] | Activity [11] | Activity [12] | Activity [13] | MIC [14] [µg/mL] | Activity [18] | Activity [20] | Activity [26] | MIC [27] [µg/mL] | MIC [28] [µg/mL] | Activity [29] | Activity [30] | other results
CCOC(=O)[C@@]1(C)CC[C@]2(C)CC[C@]3(C)C(=CC[C@@H]4[C@@]5(C)[C@@H](O)[C@H](O)[C@H](O)C(C)(C)[C@@H]5CC[C@]43C)[C@@H]2C1 | – | – | 1 (≈ 1.94 µM) | inactive | Dose-dependent effect | inactive | inactive | 4.1 (≈ 7.93 µM) | inactive | inactive | Dose-dependent effect | 1 (≈ 1.94 µM) | 2 (≈ 3.87 µM) | Dose-dependent effect | inactive | Activity [1]: Active; Activity [4]: Active; Activity [5]: Active; Activity [6]: Active; Activity [7]: Active; Activity [8]: Active; Activity [9]: Active; Activity [10]: Active; inhibition [15]: Active; Activity [16]: Active; Activity [17]: Active; Activity [19]: Active; Activity [21]: Active; inhibition [22]: Active; Activity [23]: Active; Activity [24]: Active; Activity [25]: inactive; inhibition [31]: Active; Activity [32]: Active
COC(=O)[C@@]1(C)CC[C@]2(C)CC[C@]3(C)C(=CC[C@@H]4[C@@]5(C)[C@@H](O)[C@H](O)[C@H](O)C(C)(C)[C@@H]5CC[C@]43C)[C@@H]2C1 | – | – | 2 (≈ 3.98 µM) | inactive | Dose-dependent effect | inactive | inactive | 1 (≈ 1.99 µM) | inactive | inactive | Dose-dependent effect | > 32 | 4 (≈ 7.96 µM) | Dose-dependent effect | inactive | Activity [35]: Active; Activity [36]: Active
CC1(C)[C@@H](O)C[C@H](O)[C@]2(C)[C@H]3CC=C4[C@@H]5C[C@@](C)(C(=O)O)CC[C@]5(C)CC[C@@]4(C)[C@]3(C)CC[C@@H]12 | – | – | – | – | – | – | – | – | – | – | – | – | – | – | – | MIC [37]: 16 µg/mL (≈ 33.8 µM)

The next lines start with results.

MIC [33] [µg/mL] | MIC [34] [µg/mL] | Compound | MIC [2] [µg/mL] | Activity [3] | Activity [11] | Activity [12] | Activity [13] | MIC [14] [µg/mL] | Activity [18] | Activity [20] | Activity [26] | MIC [27] [µg/mL] | MIC [28] [µg/mL] | Activity [29] | Activity [30] | other results
3.9 (≈ 8.25 µM) | 0.9 (≈ 1.9 µM) | CC1(C)CC[C@]2(C(=O)O)CC[C@]3(C)C(=CC[C@@H]4[C@@]5(C)C[C@@H](O)[C@H](O)C(C)(C)[C@@H]5CC[C@]43C)[C@@H]2C1 [MASLINIC ACID] | – | – | – | – | – | – | – | – | – | – | – | – | – | –
7.8 (≈ 17.1 µM) | 1.9 (≈ 4.16 µM) | CC1(C)CC[C@]2(C(=O)O)CC[C@]3(C)C(=CC[C@@H]4[C@@]5(C)CC[C@H](O)C(C)(C)[C@@H]5CC[C@]43C)[C@@H]2C1 [OLEANOLIC_ACID] | – | – | – | – | – | – | – | – | – | – | – | – | – | –
